Laboratory results taken from ChEMBL document CHEMBL1125326, “Potent gonadotropin releasing hormone antagonists with low histamine-releasing activity” (J Med Chem, 1992).
In brackets after ≈: the same amount, converted by molar mass.

What was measured:
Rattus norvegicus [1] = species: Rattus norvegicus; experiment: Evaluated for the release of histamine in rats (based on 10 animals per dose group); format: functional, organism-based
Rattus norvegicus [2] = experiment: Evaluated for the anti-ovulatory activity (rats were injected subcutaneously at noon on proestrus); format: functional
Summary of the method: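 Female rats with at least two consecutive normal 4-day cycles, confirmed by vaginal lavage cytology, were dosed once s.c. at noon on proestrus in 50% propylene glycol/0.9% saline. On the morning of expected estrus, the oviducts were examined for ovulated eggs, which were counted. The effective dose came from % females ovulating plotted against log dose, usually with ≥3 dose groups (10 rats per group total).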

Row | SMILES | EC50 (Rattus norvegicus [1]) | ED50 (Rattus norvegicus [2])
1 | CC(=O)N[C@H](Cc1ccc2ccccc2c1)C(=O)N[C@H](Cc1ccc(Cl)cc1)C(=O)N[C@H](Cc1cccnc1)C(=O)N[C@@H](CO)C(=O)N[C@@H](CCCN=C(N)N)C(=O)N[C@H](CCC(=O)N[C@@H](C)C(=O)N[C@@H](C)C(=O)O)C(=O)N[C@@H](CC(C)C)C(=O)N[C@@H](CCCN=C(N)N)C(=O)N1CCC[C@H]1C(=O)N[C@H](C)C(N)=O | 1.6 µg/mL (≈ 1.04 µM) | <1.5 µg
2 | CC(=O)N[C@H](Cc1ccc2ccccc2c1)C(=O)N[C@H](Cc1ccc(Cl)cc1)C(=O)N[C@H](Cc1c[nH]c2ccccc12)C(=O)N[C@@H](CO)C(=O)N[C@@H](Cc1ccc(O)cc1)C(=O)N[C@H](Cc1c[nH]c2ccccc12)C(=O)N[C@@H](CC(C)C)C(=O)N[C@@H](CCCCN=C(NCC(F)(F)F)NCC(F)(F)F)C(=O)N1CCC[C@H]1C(=O)N[C@H](C)C(N)=O [listing 2 of 2 here] | – | >2 µg
3 | CC(=O)N[C@H](Cc1ccc2ccccc2c1)C(=O)N[C@H](Cc1ccc(Cl)cc1)C(=O)N[C@H](Cc1c[nH]c2ccccc12)C(=O)N[C@@H](CO)C(=O)N[C@@H](CCCN=C(N)N)C(=O)N[C@H](Cc1c[nH]c2ccccc12)C(=O)N[C@@H](CC(C)C)C(=O)N[C@@H](CCCCN=C(NCC(F)(F)F)NCC(F)(F)F)C(=O)N1CCC[C@H]1C(=O)N[C@H](C)C(N)=O [listing 2 of 2 here] | – | >2 µg
4 | CC(=O)N[C@H](Cc1ccc2ccccc2c1)C(=O)N[C@H](Cc1ccc(Cl)cc1)C(=O)N[C@H](Cc1c[nH]c2ccccc12)C(=O)N[C@@H](CO)C(=O)N[C@@H](Cc1ccc(O)cc1)C(=O)N[C@H](Cc1c[nH]c2ccccc12)C(=O)N[C@@H](CC(C)C)C(=O)N[C@@H](CCCCNC1=NCCCN1)C(=O)N1CCC[C@H]1C(=O)N[C@H](C)C(N)=O [listing 1 of 2 here] | 8.5 µg/mL (≈ 5.48 µM) | –
5 | CC(=O)N[C@H](Cc1ccc2ccccc2c1)C(=O)N[C@H](Cc1ccc(Cl)cc1)C(=O)N[C@H](Cc1c[nH]c2ccccc12)C(=O)N[C@@H](CO)C(=O)N[C@@H](Cc1ccc(O)cc1)C(=O)N[C@H](Cc1c[nH]c2ccccc12)C(=O)N[C@@H](CC(C)C)C(=O)N[C@@H](CCCCNC1=NCCCN1)C(=O)N1CCC[C@H]1C(=O)N[C@H](C)C(N)=O [listing 2 of 2 here] | – | >1 µg
6 | CC/N=C(/NCC)NCCCC[C@@H](NC(=O)[C@H](Cc1ccc(O)cc1)NC(=O)[C@H](CO)NC(=O)[C@@H](Cc1cccnc1)NC(=O)[C@@H](Cc1ccc(F)cc1)NC(=O)[C@@H](Cc1ccc2ccccc2c1)NC(C)=O)C(=O)N[C@@H](CC(C)C)C(=O)N[C@@H](CCCCN/C(=N/CC)NCC)C(=O)N1CCC[C@H]1C(=O)N[C@H](C)C(N)=O [listing 2 of 2 here] | – | 1 µg
7 | CCCC/N=C(\N)NCCCC[C@H](NC(=O)[C@H](CO)NC(=O)[C@@H](Cc1cccnc1)NC(=O)[C@@H](Cc1ccc(Cl)cc1)NC(=O)[C@@H](Cc1ccc2ccccc2c1)NC(C)=O)C(=O)N[C@H](Cc1cccnc1)C(=O)N[C@@H](CC(C)C)C(=O)N[C@@H](CCCCN/C(N)=N/CCCC)C(=O)N1CCC[C@H]1C(=O)N[C@H](C)C(N)=O [listing 1 of 2 here] | 9.3 µg/mL (≈ 5.98 µM) | –
8 | CCCC/N=C(\N)NCCCC[C@H](NC(=O)[C@H](CO)NC(=O)[C@@H](Cc1cccnc1)NC(=O)[C@@H](Cc1ccc(Cl)cc1)NC(=O)[C@@H](Cc1ccc2ccccc2c1)NC(C)=O)C(=O)N[C@H](Cc1cccnc1)C(=O)N[C@@H](CC(C)C)C(=O)N[C@@H](CCCCN/C(N)=N/CCCC)C(=O)N1CCC[C@H]1C(=O)N[C@H](C)C(N)=O [listing 2 of 2 here] | – | 1.5 µg
9 | CCCC/N=C(\N)NCCCC[C@H](NC(=O)[C@H](CC(C)C)NC(=O)[C@@H](Cc1c[nH]c2ccccc12)NC(=O)[C@H](Cc1ccc(O)cc1)NC(=O)[C@H](CO)NC(=O)[C@@H](Cc1c[nH]c2ccccc12)NC(=O)[C@@H](Cc1ccc(Cl)cc1)NC(=O)[C@@H](Cc1ccc2ccccc2c1)NC(C)=O)C(=O)N1CCC[C@H]1C(=O)N[C@H](C)C(N)=O | 1.6 µg/mL (≈ 1.02 µM) | ~1.3 µg
10 | CC/N=C(\NCC)NCCCC[C@H](NC(=O)[C@H](CO)NC(=O)[C@@H](Cc1cccnc1)NC(=O)[C@@H](Cc1ccc(F)cc1)NC(=O)[C@@H](Cc1ccc2ccccc2c1)NC(C)=O)C(=O)N[C@H](Cc1cccnc1)C(=O)N[C@@H](CC(C)C)C(=O)N[C@@H](CCCCN/C(=N/CC)NCC)C(=O)N1CCC[C@H]1C(=O)N[C@H](C)C(N)=O | 26.2 µg/mL (≈ 17 µM) | –
11 | CC/N=C(/NCC)NCCCC[C@@H](NC(=O)[C@H](Cc1ccc(O)cc1)NC(=O)[C@H](CO)NC(=O)[C@@H](Cc1c[nH]c2ccccc12)NC(=O)[C@@H](Cc1ccc(Cl)cc1)NC(=O)[C@@H](Cc1ccc2ccccc2c1)NC(C)=O)C(=O)N[C@@H](CC(C)C)C(=O)N[C@@H](CCCCN/C(=N/CC)NCC)C(=O)N1CCC[C@H]1C(=O)N[C@H](C)C(N)=O [listing 1 of 2 here] | 0.1 µg/mL (≈ 0.0622 µM) | –
12 | CC/N=C(/NCC)NCCCC[C@@H](NC(=O)[C@H](Cc1ccc(O)cc1)NC(=O)[C@H](CO)NC(=O)[C@@H](Cc1c[nH]c2ccccc12)NC(=O)[C@@H](Cc1ccc(Cl)cc1)NC(=O)[C@@H](Cc1ccc2ccccc2c1)NC(C)=O)C(=O)N[C@@H](CC(C)C)C(=O)N[C@@H](CCCCN/C(=N/CC)NCC)C(=O)N1CCC[C@H]1C(=O)N[C@H](C)C(N)=O [listing 2 of 2 here] | – | 0.5 µg
13 | CC(=O)N[C@H](Cc1ccc2ccccc2c1)C(=O)N[C@H](Cc1ccc(Cl)cc1)C(=O)N[C@H](Cc1cccnc1)C(=O)N[C@@H](CO)C(=O)N[C@@H](Cc1ccc(O)cc1)C(=O)N[C@H](CCCCNC1=NCCCN1)C(=O)N[C@@H](CC(C)C)C(=O)N[C@@H](CCCCNC1=NCCCN1)C(=O)N1CCC[C@H]1C(=O)N[C@H](C)C(N)=O | 1.33 µg/mL (≈ 0.865 µM) | ~0.6 µg
14 | CC(=O)N[C@H](Cc1ccc2ccccc2c1)C(=O)N[C@H](Cc1ccc(Cl)cc1)C(=O)N[C@H](Cc1c[nH]c2ccccc12)C(=O)N[C@@H](CO)C(=O)N[C@@H](Cc1ccc(O)cc1)C(=O)N[C@H](CCCCNC1=NCCCN1)C(=O)N[C@@H](CC(C)C)C(=O)N[C@@H](CCCCNC1=NCCCN1)C(=O)N1CCC[C@H]1C(=O)N[C@H](C)C(N)=O [listing 1 of 2 here] | 2.5 µg/mL (≈ 1.59 µM) | –
15 | CC(=O)N[C@H](Cc1ccc2ccccc2c1)C(=O)N[C@H](Cc1ccc(Cl)cc1)C(=O)N[C@H](Cc1c[nH]c2ccccc12)C(=O)N[C@@H](CO)C(=O)N[C@@H](Cc1ccc(O)cc1)C(=O)N[C@H](CCCCNC1=NCCCN1)C(=O)N[C@@H](CC(C)C)C(=O)N[C@@H](CCCCNC1=NCCCN1)C(=O)N1CCC[C@H]1C(=O)N[C@H](C)C(N)=O [listing 2 of 2 here] | – | 0.7 µg
16 | CC/N=C(/NCC)NCCCC[C@@H](NC(=O)[C@H](Cc1ccc(O)cc1)NC(=O)[C@H](CO)NC(=O)[C@@H](Cc1cccnc1)NC(=O)[C@@H](Cc1ccc(Cl)cc1)NC(=O)[C@@H](Cc1ccc2ccccc2c1)NC(C)=O)C(=O)N[C@@H](CC(C)C)C(=O)N[C@@H](CCCCN/C(=N/CC)NCC)C(=O)N1CCC[C@H]1C(=O)N[C@H](C)C(N)=O [listing 2 of 2 here] | – | 0.285 µg

Continued, in another order:

Row | EC50 (Rattus norvegicus [1]) | SMILES | ED50 (Rattus norvegicus [2])
17 | > 100 µg/mL | CC(=O)N[C@H](Cc1ccc2ccccc2c1)C(=O)N[C@H](Cc1ccc(Cl)cc1)C(=O)N[C@H](Cc1c[nH]c2ccccc12)C(=O)N[C@@H](CO)C(=O)N[C@@H](Cc1ccc(O)cc1)C(=O)N[C@H](Cc1c[nH]c2ccccc12)C(=O)N[C@@H](CC(C)C)C(=O)N[C@@H](CCCCN=C(NCC(F)(F)F)NCC(F)(F)F)C(=O)N1CCC[C@H]1C(=O)N[C@H](C)C(N)=O [listing 1 of 2 here] | –
18 | 0.56 µg/mL (≈ 0.335 µM) | CC(=O)N[C@H](Cc1ccc2ccccc2c1)C(=O)N[C@H](Cc1ccc(Cl)cc1)C(=O)N[C@H](Cc1c[nH]c2ccccc12)C(=O)N[C@@H](CO)C(=O)N[C@@H](CCCN=C(N)N)C(=O)N[C@H](Cc1c[nH]c2ccccc12)C(=O)N[C@@H](CC(C)C)C(=O)N[C@@H](CCCCN=C(NCC(F)(F)F)NCC(F)(F)F)C(=O)N1CCC[C@H]1C(=O)N[C@H](C)C(N)=O [listing 1 of 2 here] | –
19 | 8 µg/mL (≈ 5.15 µM) | CC/N=C(/NCC)NCCCC[C@@H](NC(=O)[C@H](Cc1ccc(O)cc1)NC(=O)[C@H](CO)NC(=O)[C@@H](Cc1cccnc1)NC(=O)[C@@H](Cc1ccc(F)cc1)NC(=O)[C@@H](Cc1ccc2ccccc2c1)NC(C)=O)C(=O)N[C@@H](CC(C)C)C(=O)N[C@@H](CCCCN/C(=N/CC)NCC)C(=O)N1CCC[C@H]1C(=O)N[C@H](C)C(N)=O [listing 1 of 2 here] | –
20 | 9.3 µg/mL (≈ 5.6 µM) | CC/N=C(\NCC)NCCCC[C@H](NC(=O)[C@H](CC(C)C)NC(=O)[C@@H](CCCCN=C(NCC(F)(F)F)NCC(F)(F)F)NC(=O)[C@H](Cc1ccc(O)cc1)NC(=O)[C@H](CO)NC(=O)[C@@H](Cc1cccnc1)NC(=O)[C@@H](Cc1ccc(F)cc1)NC(=O)[C@@H](Cc1ccc2ccccc2c1)NC(C)=O)C(=O)N1CCC[C@H]1C(=O)N[C@H](C)C(N)=O | –
21 | 0.64 µg/mL (≈ 0.408 µM) | CCCC/N=C(\N)NCCCC[C@H](NC(=O)[C@H](CC(C)C)NC(=O)[C@@H](CCCCN/C(N)=N/CCCC)NC(=O)[C@H](Cc1ccc(O)cc1)NC(=O)[C@H](CO)NC(=O)[C@@H](Cc1cccnc1)NC(=O)[C@@H](Cc1ccc(Cl)cc1)NC(=O)[C@@H](Cc1ccc2ccccc2c1)NC(C)=O)C(=O)N1CCC[C@H]1C(=O)N[C@H](C)C(N)=O | ~0.9 µg
22 | 13 µg/mL (≈ 8.28 µM) | CC/N=C(/NCC)NCCCC[C@@H](NC(=O)[C@H](Cc1ccc(O)cc1)NC(=O)[C@H](CO)NC(=O)[C@@H](Cc1cccnc1)NC(=O)[C@@H](Cc1ccc(Cl)cc1)NC(=O)[C@@H](Cc1ccc2ccccc2c1)NC(C)=O)C(=O)N[C@@H](CC(C)C)C(=O)N[C@@H](CCCCN/C(=N/CC)NCC)C(=O)N1CCC[C@H]1C(=O)N[C@H](C)C(N)=O [listing 1 of 2 here] | –
23 | 0.95 µg/mL (≈ 0.596 µM) | CC(=O)N[C@H](Cc1ccc2ccccc2c1)C(=O)N[C@H](Cc1ccc(Cl)cc1)C(=O)N[C@H](Cc1cccnc1)C(=O)N[C@@H](CO)C(=O)N[C@@H](CCCN=C(N)N)C(=O)N[C@H](Cc1cccnc1)C(=O)N[C@@H](CC(C)C)C(=O)N[C@@H](CCCCN=C(NCC(F)(F)F)NCC(F)(F)F)C(=O)N1CCC[C@H]1C(=O)N[C@H](C)C(N)=O | 0.595 µg
24 | 53 µg/mL (≈ 29.7 µM) | CC(=O)N[C@H](Cc1ccc2ccccc2c1)C(=O)N[C@H](Cc1ccc(Cl)cc1)C(=O)N[C@H](Cc1cccnc1)C(=O)N[C@@H](CO)C(=O)N[C@@H](CCCCN=C(NCC(F)(F)F)NCC(F)(F)F)C(=O)N[C@H](Cc1ccc(O)cc1)C(=O)N[C@@H](CC(C)C)C(=O)N[C@@H](CCCCN=C(NCC(F)(F)F)NCC(F)(F)F)C(=O)N1CCC[C@H]1C(=O)N[C@H](C)C(N)=O | 1.15 µg
25 | 15.7 µg/mL (≈ 10.5 µM) | CCCC/N=C(\N)NCCCC[C@H](NC(=O)[C@H](CC(C)C)NC(=O)[C@@H](Cc1cccnc1)NC(=O)[C@H](Cc1ccc(O)cc1)NC(=O)[C@H](CO)NC(=O)[C@@H](Cc1cccnc1)NC(=O)[C@@H](Cc1ccc(Cl)cc1)NC(=O)[C@@H](Cc1ccc2ccccc2c1)NC(C)=O)C(=O)N1CCC[C@H]1C(=O)N[C@H](C)C(N)=O | 1.2 µg
